This note sets out measurements from ChEMBL document CHEMBL1122854, “Novel bis[1,6-dihydro-6,6-dimethyl-1,3,5-triazine-2,4-diamines] as antitrypanosomal agents” (1985).

Format in all cases: functional
Conditions in all cases: route subcutaneous

Assay [1] has as its system Mus musculus. The assay is described as follows: Antitrypanosomal activity was evaluated against Trypanosoma rhodesiense infections in mice, at dose 212 mg/kg, administered subcutaneously;Cures. The procedure, abridged:
(§1)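 IUR/HA Swiss mice (six weeks old, 30-32 g) infected i.p. with Wellcome CT strain T. rhodesiense. A single subcutaneous dose in peanut oil was given about 2 h after inoculation, with five mice per dose level. Positive control was stilbamidine or 2-hydroxystilbamidine isethionate at 40 mg/kg. Deaths before day 4 were scored toxic, and 30-day survivors cured.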

Assay [2] concerns Mus musculus. Kind of assay: Antitrypanosomal activity was evaluated against Trypanosoma rhodesiense infections in mice, at dose 106 mg/kg, administered subcutaneously;cures. The procedure, abridged: as §1
Assay [3] concerns Mus musculus. The assay is described as follows: Antitrypanosomal activity was evaluated against Trypanosoma rhodesiense infections in mice, at dose 26 mg/kg, administered subcutaneously;cures. The procedure, abridged: as §1
The test system of assay [4] is Trypanosoma brucei rhodesiense. The assay is described as follows: Antitrypanosomal activity against Trypanosoma rhodesiense infections in mice, 424 mg/kg administered subcutaneously. The essentials: as §1
The test system of assay [5] is Mus musculus. The assay is described as follows: Antitrypanosomal activity was evaluated against Trypanosoma rhodesiense infections in mice, at dose 212 mg/kg, administered subcutaneously;Toxic. The procedure, abridged:
as §1

Assay [6] has as its system Trypanosoma brucei rhodesiense. Kind of assay: Antitrypanosomal activity against Trypanosoma rhodesiense infections in mice, 106 mg/kg administered subcutaneously. The procedure, abridged: (§2)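 Six-week-old IUR/HA Swiss mice (30-32 g), 5 per dose, infected ip with 0.5 mL of a 1:50 000 dilution of heparinized heart blood from donor mice infected 3 days before (Wellcome CT strain). Single sc dose in peanut oil about 2 h post-inoculation. Deaths before day 4 counted toxic. ΔMST versus untreated controls; survivors at 30 days counted cured.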

The test system of assay [7] is Trypanosoma brucei rhodesiense. The assay is described as follows: (§3) Antitrypanosomal activity was evaluated against Trypanosoma rhodesiense infections in mice, at dose 212 mg/kg, administered subcutaneously. The procedure, abridged: as §2
Assay [8] concerns Trypanosoma brucei rhodesiense. Kind of assay: Anti-trypanosomal activity against Trypanosoma rhodesiense infections in mice, 26 mg/kg administered subcutaneously. The procedure, abridged:
as §2

Assay [9] concerns Trypanosoma brucei rhodesiense. The assay is described as follows: (§4) Antitrypanosomal activity was evaluated against Trypanosoma rhodesiense infections in mice, at dose 53 mg/kg, administered subcutaneously. The essentials: as §2
The subject of assay [10] is Mus musculus. Kind of assay: Antitrypanosomal activity was evaluated against Trypanosoma rhodesiense infections in mice, at dose 13 mg/kg, administered subcutaneously;Cures. The procedure, abridged:
as §1

Assay [11] concerns Mus musculus. Kind of assay: Antitrypanosomal activity was evaluated against Trypanosoma rhodesiense infections in mice, at dose 26 mg/kg, administered subcutaneously;Cures. The essentials: as §1
Assay [12] concerns Mus musculus. The assay is described as follows: Antitrypanosomal activity was evaluated against Trypanosoma rhodesiense infections in mice, at dose 106 mg/kg, administered subcutaneously; Cures. The essentials:
as §1

Assay [13] deals with Mus musculus. The assay is described as follows: Antitrypanosomal activity was evaluated against Trypanosoma rhodesiense infections in mice, at dose 53 mg/kg, administered subcutaneously;Cures. The procedure, abridged: as §1
For assay [14], the system named is Mus musculus. The assay is described as follows: Antitrypanosomal activity was evaluated against Trypanosoma rhodesiense infections in mice, at dose 424 mg/kg, administered subcutaneously;Toxic. The procedure, abridged:
as §1

Assay [15] has as its system Mus musculus. Described as §3. The essentials:
as §2

Assay [16] concerns Trypanosoma brucei rhodesiense. The assay is described as follows: Antitrypanosomal activity against Trypanosoma rhodesiense infections in mice, 3.3 mg/kg administered subcutaneously. The essentials: as §2
In assay [17] the test system is Trypanosoma brucei rhodesiense. The assay is described as follows: Antitrypanosomal activity was evaluated against Trypanosoma rhodesiense infections in mice, at dose 424 mg/kg, administered subcutaneously. The procedure, abridged: as §2
For assay [18], the system named is Mus musculus. The assay is described as follows: (§5) Antitrypanosomal activity was evaluated against Trypanosoma rhodesiense infections in mice, at dose 6.6 mg/kg, administered subcutaneously. The essentials:
as §2

Assay [19] concerns Mus musculus. The assay is described as follows: Antitrypanosomal activity was evaluated against Trypanosoma rhodesiense infections in mice, at dose 13 mg/kg, administered subcutaneously; Cures. The procedure, abridged: as §1
Assay [20] concerns Mus musculus. The assay is described as follows: Antitrypanosomal activity was evaluated against Trypanosoma rhodesiense infections in mice, at dose 26 mg/kg, administered subcutaneously; Cures. The essentials:
as §1

The subject of assay [21] is Mus musculus. Kind of assay: Antitrypanosomal activity was evaluated against Trypanosoma rhodesiense infections in mice, at dose 53 mg/kg, administered subcutaneously; Cures. The essentials:
as §1

Assay [22] deals with Mus musculus. The assay is described as §4. The procedure, abridged: as §1
The test system of assay [23] is Mus musculus. The assay is described as §5. The essentials:
as §1
The source holds these as a separate data set.

The test system of assay [24] is Trypanosoma brucei rhodesiense. Kind of assay: Antitrypanosomal activity was evaluated against Trypanosoma rhodesiense infections in mice, at dose 106 mg/kg, administered subcutaneously. The procedure, abridged:
as §1

Assay [25] deals with Trypanosoma brucei rhodesiense. Kind of assay: Antitrypanosomal activity was evaluated against Trypanosoma rhodesiense infections in mice, at dose 1.6 mg/kg, administered subcutaneously. The procedure, abridged:
as §2

For assay [26], the system named is Trypanosoma brucei rhodesiense. The assay is described as follows: Antitrypanosomal activity against Trypanosoma rhodesiense infections in mice, 6.6 mg/kg administered subcutaneously. The essentials: as §2
Assay [27] deals with Mus musculus. Kind of assay: Antitrypanosomal activity was evaluated against Trypanosoma rhodesiense infections in mice, at dose 106 mg/kg, administered subcutaneously;Cures. The procedure, abridged:
as §1

The test system of assay [28] is Mus musculus. Kind of assay: Antitrypanosomal activity was evaluated against Trypanosoma rhodesiense infections in mice, at dose 6.6 mg/kg, administered subcutaneously;Cures. The essentials: as §1
For assay [29], the system named is Mus musculus. The assay is described as follows: Antitrypanosomal activity was evaluated against Trypanosoma rhodesiense infections in mice, at dose 1.6 mg/kg, administered subcutaneously;Cures. The procedure, abridged: as §1
In assay [30] the test system is Mus musculus. The assay is described as follows: Antitrypanosomal activity was evaluated against Trypanosoma rhodesiense infections in mice, at dose 424 mg/kg, administered subcutaneously; Cures. The procedure, abridged:
as §1

Assay [31] relates to Mus musculus. The assay is described as follows: Antitrypanosomal activity was evaluated against Trypanosoma rhodesiense infections in mice, at dose 106 mg/kg, administered subcutaneously;Toxic. The procedure, abridged:
as §1

In assay [32] the test system is Mus musculus. The assay is described as §3. The procedure, abridged:
as §1
This is another data set of the same source.

Each structure is given as a SMILES string.

With `Cl.Cl.N=C(N)NC(=N)Nc1ccc(CCc2ccc(NC(=N)N=C(N)N)cc2)cc1`, the figures for the Cures in the assay on Mus musculus [1], in the assay with Mus musculus [2] and in the assay with Mus musculus [3] were 2, 3 and 1, respectively. The Toxic in assay [4] is given as 5; with Mus musculus [5] it was 2. Moreover, the “Delta MST” value in assay [6] worked out at 8 days; in [7] it was 12 days; in [8], 3 days; in assay [9] it was 1.4 days.

Regarding `CC1(C)N=C(N)N=C(N)N1c1ccc(CCc2ccc(N3C(N)=NC(N)=NC3(C)C)cc2)cc1.Cl.Cl`, the Cures in the assay on Mus musculus [10] is given as 4; in the assay on Mus musculus [1], 3; in the assay with Mus musculus [11], 4; in the assay with Mus musculus [12], 5; in the assay on Mus musculus [13], 4. The compound also showed a Toxic with Mus musculus [14] of 3. The “Delta MST” value came to 3.8 days in the assay with Mus musculus [15]; 7.7 days in [8]; 3.2 days in [16]; 0.2 days in assay [17]; 3.4 days in the assay with Mus musculus [18]; 7.8 days in [9].

As to `CC1(C)N=C(N)N=C(N)N1c1ccc(OCOc2ccc(N3C(N)=NC(N)=NC3(C)C)cc2)cc1.Cl.Cl`, the Cures with Mus musculus [19] worked out at 3; in the assay with Mus musculus [20] it was 3; in the assay with Mus musculus [21], 1; in the assay on Mus musculus [23] it was 1. The Toxic in assay [4] is reported as 5; with Mus musculus [22] it was 2; in assay [24], 5. Further, the “Delta MST” value in assay [25] stood at 1 days; in assay [8], 1.8 days; in assay [16], 1.2 days; in [26], 2.3 days; in [9] it was 9 days.

On to `CC1(C)N=C(N)N=C(N)N1c1ccc(/C=C/c2ccc(N3C(N)=NC(N)=NC3(C)C)cc2)cc1.Cl.Cl`, for which the Cures in the assay on Mus musculus [10] amounted to 5; with Mus musculus [1], 4; in the assay with Mus musculus [11] it was 3; in the assay on Mus musculus [27] it was 3; in the assay with Mus musculus [28], 3; with Mus musculus [29], 1. Also, the Cures with Mus musculus [21] was 5.

With `CC1(C)N=C(N)N=C(N)N1c1ccc(Cc2ccc(N3C(N)=NC(N)=NC3(C)C)cc2)cc1.Cl.Cl`, the values for the Cures in the assay with Mus musculus [11], with Mus musculus [30] and in the assay with Mus musculus [13] were 1, 5 and 2, respectively. In addition, the Toxic was found to be 2 with Mus musculus [31] and 5 in the assay with Mus musculus [32]. For the same compound, the “Delta MST” value turned out to be 8 days in [6], 4 days in assay [8] and 6.5 days in assay [9].
